Reference: ChEMBL document CHEMBL1151259, “Hemisynthetic secofriedelane triterpenes with inhibitory activity against the growth of human tumor cell lines in vitro” (J Nat Prod, 2004)

How the values were obtained:
SF-268 = experiment: Cytotoxicity against human SF268 cells after 48 hrs by SRB assay; type: functional, cell-based; details: SF-268, 48 h
How it was run: (§1)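 Compounds dissolved in DMSO and freshly diluted in culture medium, final DMSO 0.25%. Growth inhibition read by sulforhodamine B protein staining per the NCI screening protocol. Doxorubicin as positive control. GI50 given as mean ± SEM of 3-6 independent experiments, each in duplicate.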

MCF7 = experiment: Cytotoxicity against human MCF7 cells after 48 hrs by SRB assay; type: functional, cell-based; details: MCF7, 48 h; how it was run: as §1
NCI-H460 = experiment: Cytotoxicity against human NCI-H460 cells after 48 hrs by SRB assay; type: functional, cell-based; details: NCI-H460, 48 h; how it was run: as §1
[1] = Antiproliferative activity against human lymphocytes; type: cell-based; details: Lymphocyte

| Structure (SMILES) | GI50 (SF-268) | GI50 (MCF7) | GI50 (NCI-H460) | IC50 (SF-268) | IC50 (MCF7) | IC50 (NCI-H460) | IC50 [1] |
| --- | --- | --- | --- | --- | --- | --- | --- |
| COC(=O)C[C@H]1[C@]2(C)CC[C@@]3(C)[C@@H]4CC(C)(C)CC[C@]4(C)CC[C@]3(C)[C@H]2CC[C@]1(C)C(C)=O | 106 µM | 101 µM | 93.9 µM | – | – | – | – |
| C[C@@H](C(=O)O)[C@@]1(C)CC[C@H]2[C@@](C)(CC[C@@]3(C)[C@@H]4CC(C)(C)CC[C@]4(C)CC[C@]23C)[C@@H]1CC=O | – | – | – | 5.4 µM | 5.4 µM | 5.4 µM | 10.7 µM |
| CC(=O)[C@@]1(C)CC[C@H]2[C@@](C)(CC[C@@]3(C)[C@@H]4CC(C)(C)CC[C@]4(C)CC[C@]23C)[C@@H]1CCC(=O)O | 24.6 µM | 26.9 µM | 32.8 µM | – | – | – | – |
| COC(=O)CC[C@H]1[C@]2(C)CC[C@@]3(C)[C@@H]4CC(C)(C)CC[C@]4(C)CC[C@]3(C)[C@H]2CC[C@]1(C)C(C)=O | > 110 µM | > 110 µM | > 110 µM | – | – | – | – |
| COc1cccc2c1C(=O)c1c(O)c3c(c(O)c1C2=O)C[C@@](O)(C(=O)CO)C[C@@H]3O[C@H]1C[C@H](N)[C@H](O)[C@H](C)O1 [DOXORUBICIN] | 0.094 µM | 0.0428 µM | 0.094 µM | – | – | – | – |
| CC1(C)CC[C@]2(C)CC[C@]3(C)[C@H]4CC[C@@]5(C)[C@@H](CCC(=O)[C@]5(C)O)[C@]4(C)CC[C@@]3(C)[C@@H]2C1 | > 50 µM | > 50 µM | > 50 µM | – | – | – | – |
| CC(=O)[C@@]1(C)CC[C@H]2[C@@](C)(CC[C@@]3(C)[C@@H]4CC(C)(C)CC[C@]4(C)CC[C@]23C)[C@@H]1CC(=O)O | 12.9 µM | 10.9 µM | 17.6 µM | – | – | – | – |
| CC1(C)CC[C@]2(C)CC[C@]3(C)[C@H]4CC[C@@]5(C)[C@@H](CCC(=O)[C@@]5(C)O)[C@]4(C)CC[C@@]3(C)[C@@H]2C1 | > 110 µM | > 110 µM | > 110 µM | – | – | – | – |
